ChEMBL document CHEMBL5390255, “Expanding the squaramide library as mycobacterial ATP synthase inhibitors: Innovative synthetic pathway and biological evaluation” (Bioorg Med Chem, 2023)
pIC50: −log10 of the molar value. Converted amounts (≈) assume the structure as drawn. The source made the active and inactive calls. The rule behind the calls is not given here.

Columns and labels:
[1] = Cytotoxicity against mouse RAW264.7 cells assessed as reduction of cell viability incubated for 72 hrs by Cell Titer-Glo assay; type: toxicity, cell-based
[2] = system: Mycobacterium tuberculosis; assay: Antibacterial activity against Mycobacterium tuberculosis H37Ra assessed as bacterial growth inhibition incubated for 7 days by broth microdilution method; type: functional; conditions: time 7 day
Summary of the method: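 H37Ra-Lux luminescent broth microdilution. Cultures in 7H9/OADC/tyloxapol/glycerol at 1x10⁴ RLU/well. 2-fold nine-point dilution from final 100 µM, DMSO ≤0.5%, in triplicate, with bedaquiline reference. Incubated 7 days at 37 °C; luminescence read after n-decanal injection. MIC90 from variable-slope four-parameter nonlinear regression.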

[3] = system: Mycobacterium tuberculosis; assay: Bactericidal activity against Mycobacterium tuberculosis H37Ra assessed as bacterial growth inhibition incubated for 3 to 4 weeks by broth microdilution method; type: functional; conditions: time 3-4 weeks
Summary of the method: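 MBC: same H37Ra-Lux microdilution setup as the MIC assay. At 14 days, 2 µL per condition spotted on 7H11 agar in triplicate, and wells at and one step above MIC fully plated. Colonies counted after 3–4 weeks at 37 °C. MBC is the lowest concentration giving >99% kill.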

[4] = Octanol/water partition coefficient log P of the compound; type: physicochemical
Summary of the method: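 Calculated by Chemaxon as log n-octanol/water partition coefficient, not measured.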

[5] = system: Mycobacterium tuberculosis; assay: Synergistic antibacterial activity against Mycobacterium tuberculosis H37Ra assessed as fractional inhibitory concentration index at 2 times MIC measured after 7 days in presence of clofazimine by checkerboard microdilution assay; type: functional; conditions: time 7 day
Summary of the method: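 Checkerboard with H37Ra-Lux, in triplicate. Squaramide 2-fold dilutions from 2x MIC across columns; clofazimine 2-fold dilutions from 2x MIC down rows. Luminescence read at 7 days. FICI calculated as A/MIC A + B/MIC B.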

[6] = system: Mycobacterium tuberculosis; assay: Anti-mycobacterial activity against Mycobacterium tuberculosis H37Ra infected in mouse RAW264.7 cells at 0.5 to 2 times MIC measured after 24 hrs by time-kill kinetic assay; type: functional, organism-based
Summary of the method: (§1)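 RAW 264.7 macrophages infected with H37Ra-Lux at MOI 10 for 4 h in DMEM with 5% iFBS. Extracellular bacteria were removed with 200 µg/ml amikacin for 1 h, and cells reseeded at 5x10⁴/well. […] Cells were PBS-washed, lysed in 0.1% Triton X-100, and luminescence read with n-decanal at 24, 48 and 72 h.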

[7] = system: Mycobacterium tuberculosis; assay: Anti-mycobacterial activity against Mycobacterium tuberculosis H37Ra infected in mouse RAW264.7 cells at 0.5 to 2 times MIC measured after 72 hrs by time-kill kinetic assay; type: functional, organism-based; summary of the method: as §1
[8] = Stability of compound; type: physicochemical
[9] = system: Mycobacterium tuberculosis; assay: Antibacterial activity against wild type Mycobacterium tuberculosis H37Ra incubated for 7 days by resazurin staining based microtiter assay; type: functional; conditions: 168 h, time 7 day
Summary of the method: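 Resazurin microtiter assay on H37Ra atpB K179N mutants and wild type, using exponential cultures diluted to OD 0.02. 3-fold serial dilution from 10 µM (0.002–10 µM), in triplicate. After 7 days, 0.02% resazurin added for 24 h, then fluorescence read (ex 530/em 590 nm). MIC taken from four-parameter variable-slope nonlinear regression.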

[10] = system: Mycobacterium tuberculosis; assay: Antibacterial activity against Mycobacterium tuberculosis H37Rv assessed as bacterial growth inhibition by resazurin staining based broth micro-dilution assay; type: functional
[11] = system: Mycobacterium tuberculosis; assay: Anti-mycobacterial activity against Mycobacterium tuberculosis H37Ra.mScarlet+ infected in mouse RAW264.7 cells assessed as reduction in bacterial load at 4 uM incubated for 72 hrs by 488-I Phalloidin/DAPI staining based microscopic analysis relative to control; type: functional; set-up: scale not given: the % may be the effect or the level left
Summary of the method: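 RAW 264.7 cells infected with H37Ra.mScarlet⁺, seeded on coverslips at 5x10⁵ cells/ml, and treated with compound at 0.5% final DMSO; infected cells with 0.5% DMSO as control. At 72 h cells were PBS-washed and fixed in 4% paraformaldehyde. Actin stained with phalloidin 488 (1:1000, 15 min) and nuclei with 1 µg/ml DAPI (5 min). Imaged by fluorescence microscopy at 63x.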

[12] = system: Mycobacterium tuberculosis; assay: Anti-mycobacterial activity against Mycobacterium tuberculosis H37Ra infected in mouse RAW264.7 cells at 0.5 times MIC measured after 24 hrs by time-kill kinetic assay; type: functional, organism-based; summary of the method: as §1
ATP synthase = assay: Inhibition of Mycobacterium tuberculosis H37Rv ATP synthase by luminometer analysis; type: protein-complex assay
[13] = Selectivity index, ratio of MIC for antibacterial activity against Mycobacterium tuberculosis H37Rv to the IC50 for inhibition of Mycobacterium tuberculosis H37Rv ATP synthase; type: toxicity
[14] = Mycobacterium tuberculosis, H37Ra, 168 h, read-out: MIC
[15] = Mycobacterium tuberculosis, H37Ra, read-out: MBC

`CC/C(=C(\c1ccccc1)c1ccc(OCCN(C)C)cc1)c1ccccc1` [TAMOXIFEN] showed a CC50 at 72 h [1] of 5.03 µM.

In the case of `O=c1c(NCc2ccccn2)c(-c2ccc(F)cc2)c1=O`, the MIC [2, 14] was 14.9 µM (≈ 4.21 µg/mL), the MBC [3, 15] was > 100 µM and the logP [4] was 2.48. For the same compound, the CC50 at 72 h [1] was > 64 µM.

With `O=c1c(NCCCBr)c(NCc2ccccn2)c1=O` the MIC [2, 14] was > 64 µM, the logP [4] was 0.85 and the CC50 at 72 h [1] was > 64 µM.

For `COc1ccc(-c2c(NCc3ccccn3)c(=O)c2=O)cc1`, the “fractional inhibitory concentration index (FICI)” value [5] was 0.63, the Activity [6] was “inactive” and the MIC [2, 14] was 6.59 µM (≈ 1.94 µg/mL). For the same compound, the Activity [7] was “inactive”, the MBC [3, 15] was 8 µM (≈ 2.35 µg/mL) and the logP [4] was 2.18. The CC50 at 72 h [1] was > 64 µM.

For `O=c1c(NCc2ccccn2)c(N2CCNCC2)c1=O`, the MIC [2, 14] was > 64 µM, the logP [4] was -0.21 and the CC50 at 72 h [1] was > 64 µM.

With `Cc1ccc2oc(Nc3c(NCc4ccccn4)c(=O)c3=O)nc2c1` the MIC [2, 14] was > 64 µM, the logP [4] was 2.13 and the CC50 at 72 h [1] was > 64 µM.

In the case of `Cc1ccc2nc(Nc3c(NCc4ccccn4)c(=O)c3=O)oc2c1`, the MIC [2, 14] was > 64 µM, the logP [4] was 2.13 and the CC50 at 72 h [1] was > 64 µM.

In the case of `O=c1c(NCc2ccccn2)c(N2CCN(c3ccccc3)CC2)c1=O`, the MIC [2, 14] was > 64 µM, the logP [4] was 2.06 and the CC50 at 72 h [1] was 26.2 µM.

For `O=c1c(NCc2ccccc2)c(NCc2ccccn2)c1=O`, the MIC [2, 14] was > 64 µM, the logP [4] was 1.67 and the CC50 at 72 h [1] was > 64 µM.

With `O=c1c(NCc2ccccn2)c(N2CCC(c3ccccc3)CC2)c1=O` the MIC [2, 14] was > 64 µM, the logP [4] was 2.6 and the CC50 at 72 h [1] was 7.47 µM.

With `CCCCCCNc1c(NCc2ccccn2)c(=O)c1=O` the MIC [2, 14] was > 64 µM, the logP [4] was 2.16 and the CC50 at 72 h [1] was > 64 µM.

For `O=c1c(NCc2ccccn2)c(NC2CCCCC2)c1=O`, the MIC [2, 14] was > 64 µM, the logP [4] was 1.74 and the CC50 at 72 h [1] was > 64 µM.

For `O=c1c(NCc2ccccn2)c(-c2ccc(N3CCNCC3)cc2)c1=O`, the MIC [2, 14] was 19.9 µM (≈ 6.93 µg/mL), the MBC [3, 15] was 64 µM (≈ 22.3 µg/mL) and the logP [4] was 1.91. For the same compound, the CC50 at 72 h [1] was > 64 µM.

For `O=c1c(NCc2ccccn2)c(Nc2nc3ccc([N+](=O)[O-])cc3o2)c1=O`, the MIC [2, 14] was > 64 µM, the logP [4] was 1.55 and the CC50 at 72 h [1] was > 64 µM.

For `O=c1c(NCc2ccccn2)c(Nc2nc3ccc(Cl)cc3o2)c1=O`, the MIC [2, 14] was > 64 µM, the logP [4] was 2.22 and the CC50 at 72 h [1] was > 64 µM.

For `O=c1c(NCc2ccccn2)c(N2CCCCC2)c1=O`, the MIC [2, 14] was > 64 µM, the logP [4] was 1.18 and the CC50 at 72 h [1] was > 64 µM.

In the case of `CCCNc1c(NCc2ccccn2)c(=O)c1=O`, the MIC [2, 14] was > 64 µM, the logP [4] was 0.82 and the CC50 at 72 h [1] was > 64 µM.

For `O=c1c(NCc2ccccn2)c(-c2ccc(N3CCSCC3)cc2)c1=O`, the Stability [8] was “Unstable”, the “fractional inhibitory concentration index (FICI)” value [5] was 0.48 and the MIC [2, 14] was 0.9 µM (≈ 0.329 µg/mL). The Activity [7] was “inactive”, the MBC [3, 15] was 1.2 µM (≈ 0.439 µg/mL) and the logP [4] was 2.8. The CC50 at 72 h [1] was > 64 µM.

With `O=c1c(NCc2ccccn2)c(Nc2nc3cc([N+](=O)[O-])ccc3o2)c1=O` the MIC [2, 14] was > 64 µM, the logP [4] was 1.55 and the CC50 at 72 h [1] was > 64 µM.

In the case of `COc1nc2ccc(Br)cc2cc1[C@@H](c1ccccc1)[C@@](O)(CCN(C)C)c1cccc2ccccc12` [BEDAQUILINE], the MIC [2, 14] was 0.05 µM (≈ 0.0278 µg/mL), the MBC [3, 15] was 0.03 µM (≈ 0.0167 µg/mL) and the MIC [9] was 0.1 µM (≈ 0.0556 µg/mL).

`COc1ccc(/C=C2/S/C(=N/N=C/c3ccccc3O)NC2=O)cc1` gave an MIC90 ([10]; Mycobacterium tuberculosis, H37Rv) of 0.5 µg/mL (≈ 1.41 µM).

With `O=c1c(NCc2ccccn2)c(N2CCOCC2)c1=O` the MIC [2, 14] was > 64 µM, the logP [4] was 0.11 and the CC50 at 72 h [1] was > 64 µM.

For `O=c1c(NCc2ccccn2)c(-c2ccc(C3CCCCC3)cc2)c1=O`, the MIC [2, 14] was > 64 µM, the logP [4] was 4.45 and the CC50 at 72 h [1] was > 64 µM.

In the case of `O=c1c(NCc2ccccn2)c(Nc2nc3cc(Cl)ccc3o2)c1=O`, the MIC [2, 14] was > 64 µM, the logP [4] was 2.22 and the CC50 at 72 h [1] was > 64 µM.

In the case of `O=c1c(NCc2ccccn2)c(Nc2nc3ccccc3o2)c1=O`, the MIC [2, 14] was > 64 µM, the logP [4] was 1.61 and the CC50 at 72 h [1] was > 64 µM.

For `O=c1c(NCc2ccccn2)c(NC2CCCCCCC2)c1=O`, the MIC [2, 14] was > 64 µM, the logP [4] was 2.63 and the CC50 at 72 h [1] was > 64 µM.

With `C#CCNc1c(NCc2ccccn2)c(=O)c1=O` the MIC [2, 14] was > 64 µM, the logP [4] was 0.17 and the CC50 at 72 h [1] was > 64 µM.

With `O=c1c(NCc2ccccn2)c(Nc2cc(C3CC3)n[nH]2)c1=O` the MIC [2, 14] was > 64 µM, the logP [4] was 0.89 and the CC50 at 72 h [1] was > 64 µM.

For `O=c1c(NCc2ccccn2)c(Nc2ccccc2)c1=O`, the MIC [2, 14] was 15.1 µM (≈ 4.23 µg/mL), the logP [4] was 1.58 and the CC50 at 72 h [1] was > 64 µM.

With `O=c1c(NCc2ccccn2)c(-c2ccc(N3CCCCC3)cc2)c1=O` the “fractional inhibitory concentration index (FICI)” value [5] was 0.29, the Activity [11] was 80% and the MIC [2, 14] was 2.56 µM (≈ 0.889 µg/mL). The Activity [7] was “inactive”, the MBC [3, 15] was 1.2 µM (≈ 0.417 µg/mL) and the logP [4] was 3.29. For the same compound, the CC50 at 72 h [1] was > 64 µM and the Activity [12] was “Active”.

With `O=c1c(NCc2ccccn2)c(-c2ccc(N3CCOCC3)cc2)c1=O` the “fractional inhibitory concentration index (FICI)” value [5] was 0.37, the pIC50 (ATP synthase) was 7.52 and the “Selectivity Index” value [13] was > 1000. The MIC [10] was 0.5 µM (≈ 0.175 µg/mL), the MIC [2] was 0.77 µM (≈ 0.269 µg/mL) and the Activity [7] was “inactive”. The MBC [3] was 0.4 µM (≈ 0.14 µg/mL) and the CC50 at 72 h [1] was > 64 µM.

For `O=c1c(NCc2ccccn2)c(-c2ccc(C3CCNCC3)cc2)c1=O`, the MIC [2, 14] was > 64 µM, the logP [4] was 2.44 and the CC50 at 72 h [1] was > 64 µM.
